The record followed here is ChEMBL document CHEMBL5033998, “Discovery of DDO-2213 as a Potent and Orally Bioavailable Inhibitor of the WDR5-Mixed Lineage Leukemia 1 Protein-Protein Interaction for the Treatment of MLL Fusion Leukemia” (J Med Chem, 2021).

Data set [1] concerns the target Histone-lysine N-methyltransferase 2A/WDR5 (Homo sapiens, UniProt P61964). The data set is described as follows: Inhibition of MLL1-WDR5 (unknown origin) protein-protein interaction using Thr-FAM as probe by fluorescence polarization competition assay. The essentials:
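Competitive FP with WDR5 and 10mer-Thr-FAM probe in 100 mM KH2PO4, 25 mM KCl, 0.01% Triton X-100, pH 6.5; read at λex 485 ± 25 nm, λem 535 ± 25 nm. IC50 from three independent replicates ± SD.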

Data set [2] is described as follows: Permeability of compound at pH 7.4 incubated for 4 hrs by PAMPA assay. It is filed as ADME. The note with it: read-out: permeability. The essentials: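 Double-sink PAMPA: compound diluted in pH 7.4 donor buffer, permeation through artificial membrane to acceptor over 4 h at 25 °C; donor and acceptor read by UV; mean ± SD of three independent experiments.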

Data set [3] concerns MV4-11. The data set is described as follows: Antiproliferative activity against human MV4-11 cells assessed as cell viability incubated for 72 hrs by CCK8 assay. It is filed as functional, cell-based. The conditions noted are these: MV4-11, 72 h. In outline:
(§1)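 Cells seeded at 3000–6000 per well, exposed to inhibitor at several concentrations for 72 h; viability read with CCK8 kit. MV4-11 and K562 grown in modified IMDM + 10% FBS, pen/strep; MOLM-13 in RPMI-1640 + 10% FBS; HUVEC in modified DMEM + 10% FBS; 37 °C, 5% CO2. IC50 as mean ± SD of three independent experiments.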

For data set [4], the system named is MOLM-13. The data set is described as follows: Antiproliferative activity against human MOLM-13 cells assessed as cell viability incubated for 72 hrs by CCK8 assay. In kind it is functional, cell-based. The conditions noted are these: MOLM-13, 72 h. The essentials: as §1
The subject of data set [5] is K562. The data set is described as follows: Antiproliferative activity against human K562 cells assessed as cell viability incubated for 72 hrs by CCK8 assay. It is filed as functional, cell-based. The note with it: K562, 72 h. In outline:
as §1

In data set [6] the test system is HUVEC. As to the kind of experiment: Antiproliferative activity against human HUVEC cells assessed as cell viability incubated for 72 hrs by CCK8 assay. It is filed as cell-based. In outline:
as §1

Data set [7] addresses Histone-lysine N-methyltransferase 2A/WDR5 (Homo sapiens) (UniProt P61964+Q03164). As to the kind of experiment: Inhibition of MLL1-WDR5 (unknown origin) protein-protein interaction at 100 uM by competitive fluorescence polarization assay.

The structures appear in SMILES notation.

In turn, `CN1CCN(c2ccc(-c3ccc(C(=O)N4CCOCC4)cc3)cc2Nc2ncnc(Cl)c2N)CC1` came in with an IC50 in data set [1] of 0.19 µM.

Regarding `CN1CCN(c2cc(F)c(-c3ccc(C(=O)NCCCN4CCOCC4)cc3)cc2Nc2ncnc(Cl)c2N)CC1`, in data set [2], the Papp at 4 h was 9.14 ×10⁻⁶ cm/s. Also, the IC50 in data set [3] is 25.6 µM; in data set [4], 17.3 µM; in data set [5] it was 70.1 µM; in data set [1] it was 0.021 µM; in data set [6] it was over 100 µM.

In data set [1], `CN1CCN(c2cc(F)c(-c3ccc(C(=O)N4CCC(O)CC4)cc3)cc2Nc2ncnc(Cl)c2N)CC1` showed an IC50 of 33 µM.

Compound `CN1CCN(c2ccc(-c3ccc(C(=O)NC4CCOCC4)cc3)cc2Nc2ncnc(Cl)c2N)CC1` gave an IC50 in data set [1] of 0.42 µM.

As to `CN1CCC(C(=O)Nc2ccc(-c3ccc(N4CCN(C)CC4)c(Nc4ncnc(Cl)c4N)c3F)cc2)CC1`, the IC50 in data set [1] came to 105 µM.

As to `CN1CCN(c2ccc([N+](=O)[O-])cc2Nc2cc(N3CCC3)ncn2)CC1`, the half-inhibitory concentration (IC50) in data set [1] is over 50 µM.

In data set [1], `CN1CCN(c2ccc(-c3ccc(C(=O)NCCCN4CCOCC4)cc3)c(F)c2Nc2ncnc(Cl)c2N)CC1` returned an IC50 of 69 µM.

Turning to `CN1CCN(c2ccc([N+](=O)[O-])cc2Nc2ncnc3ccccc23)CC1`, the inhibition in data set [7] was 35.8%.

In data set [1], `Cc1cc(N2CCN(C)CC2)c(Nc2ncnc(Cl)c2N)cc1-c1ccc(C(=O)NCCCN2CCOCC2)cc1` displayed an IC50 of 465 µM.

The compound `CCN1CCN(C(=O)c2ccc(-c3ccc(N4CCN(C)CC4)c(Nc4ncnc(Cl)c4N)c3F)cc2)CC1` showed an IC50 in data set [1] of 112 µM.

Regarding `CN1CCN(c2ccc(-c3ccc(C(=O)N4CCC(C)(O)CC4)cc3)cc2Nc2ncnc(Cl)c2N)CC1`, in data set [1], the IC50 is 0.16 µM.

With `CN1CCN(c2ccc([N+](=O)[O-])cc2Nc2cc(Cl)nc(N)n2)CC1`, the IC50 in data set [1] was 20.4 µM.

`CN1CCN(c2ccc(-c3ccc(C(=O)N(C)C)cc3)c(F)c2Nc2ncnc(Cl)c2N)CC1` yielded an IC50 in data set [1] of 240 µM.

As for `CN1CCN(c2ccc([N+](=O)[O-])cc2Nc2ncncc2N)CC1`, the IC50 in data set [1] is over 50 µM.

The compound `CN1CCN(c2ccc([N+](=O)[O-])cc2Nc2ncccc2N)CC1` yielded an IC50 in data set [1] of over 50 µM.

For the compound `CN1CCN(c2cc(F)c(-c3ccc(C(=O)N4CCOCC4)cc3)cc2Nc2ncnc(Cl)c2N)CC1`, in data set [2], the Papp at 4 h came to 13.7 ×10⁻⁶ cm/s. In addition, the IC50 in data set [3] was 19.6 µM; in data set [4], 16.5 µM; in data set [5], 88.7 µM; in data set [1], 36 µM; in data set [6], over 100 µM.

In data set [1], `Cc1c(Cl)ncnc1Nc1cc([N+](=O)[O-])ccc1N1CCN(C)CC1` had an IC50 of over 50 µM.

Take `CN1CCN(c2ccc(-c3ccc(C(=O)N4CCOCC4)cc3)c(F)c2Nc2ncnc(Cl)c2N)CC1`: the IC50 in data set [1] came out at 117 µM.

Turning to `Nc1c(Cl)ncnc1Nc1cc([N+](=O)[O-])ccc1N1CCNCC1`, in data set [1], the IC50 stood at 45.1 µM.

The compound `CN1CCC(NC(=O)c2ccc(-c3ccc(N4CCN(C)CC4)c(Nc4ncnc(Cl)c4N)c3)cc2)CC1` registered an IC50 in data set [1] of 0.23 µM.

With `CN1CCN(c2ccc(-c3ccc(C(=O)NCCCN4CCOCC4)cc3)cc2Nc2ncnc(Cl)c2N)CC1`, in data set [1], the IC50 was found to be 0.16 µM.

In turn, `Nc1c(Cl)ncnc1Nc1cc([N+](=O)[O-])ccc1N1CCN(c2ccccc2)CC1` yielded an IC50 in data set [1] of over 50 µM.

In turn, `CN1CCN(c2ccc([N+](=O)[O-])cc2Nc2ncnc(Cl)c2[N+](=O)[O-])CC1` registered an IC50 in data set [1] of over 50 µM.

`Cc1c(-c2ccc(C(=O)N(C)C)cc2)ccc(N2CCN(C)CC2)c1Nc1ncnc(Cl)c1N`: the IC50 in data set [1] was found to be 0.67 µM.

On to `CCN1CCN(c2ccc([N+](=O)[O-])cc2Nc2ncnc(Cl)c2N)CC1`, for which the IC50 in data set [1] amounted to 38.1 µM.

Regarding `CN1CCN(c2ccc(-c3ccc(NC(=O)C4CCOCC4)cc3)c(F)c2Nc2ncnc(Cl)c2N)CC1`, in data set [1], the IC50 was 176 µM.

On to `Cc1nc(Cl)c(N)c(Nc2cc([N+](=O)[O-])ccc2N2CCN(C)CC2)n1`, for which, in data set [1], the IC50 came to 12.1 µM.

As for `CN1CCN(c2cc(F)c(-c3ccc(C(=O)NCC4CCOCC4)cc3)cc2Nc2ncnc(Cl)c2N)CC1`, the Papp at 4 h in data set [2] amounted to 16.9 ×10⁻⁶ cm/s. In addition, the concentration for half-maximal inhibition (IC50) in data set [3] was 15.7 µM; in data set [4] it was 12.3 µM; in data set [5], 81.7 µM; in data set [1] it was 36 µM; in data set [6] it was over 100 µM.

Consider `CN1CCN(c2ccc(-c3ccc(C(=O)NCCN4CCOCC4)cc3)cc2Nc2ncnc(Cl)c2N)CC1`, for which, in data set [1], the IC50 stood at 0.18 µM.

In data set [1], `Nc1c(Cl)ncnc1Nc1cc([N+](=O)[O-])ccc1N1CCN(C2CC2)CC1` yielded an IC50 of over 50 µM.

`Nc1c(Cl)ncnc1Nc1cc([N+](=O)[O-])ccc1N1CCOCC1` gave an IC50 in data set [1] of over 50 µM.

Turning to `CN1CCN(C(=O)c2ccc(-c3ccc(N4CCN(C)CC4)c(Nc4ncnc(Cl)c4N)c3)cc2)CC1`, in data set [1], the IC50 was found to be 0.22 µM.

In the case of `CN1CCN(c2ccc([N+](=O)[O-])cc2Nc2nccc(N)n2)CC1`, the IC50 in data set [1] is over 50 µM.

In the case of `CN1CCN(c2cc(F)c(-c3ccc(C(=O)NCCN4CCOCC4)cc3)cc2Nc2ncnc(Cl)c2N)CC1`, in data set [2], the Papp at 4 h came out at 10.5 ×10⁻⁶ cm/s. Also, the IC50 in data set [3] was 27.7 µM; in data set [4], 23.1 µM; in data set [5] it was over 100 µM; in data set [1], 74 µM; in data set [6] it was over 100 µM.

In data set [1], `Nc1c(Cl)ncnc1Nc1cc([N+](=O)[O-])ccc1N1CCN(CCO)CC1` returned an IC50 of over 50 µM.

Regarding `CN1CCN(c2ccc([N+](=O)[O-])cc2Nc2cc(N3CCCC3)ncn2)CC1`, in data set [1], the half-maximal inhibitory concentration (IC50) is over 50 µM.

The compound `CN1CCN(c2ccc([N+](=O)[O-])cc2Nc2cc(N(C)C)ncn2)CC1` yielded an IC50 in data set [1] of over 50 µM.

In data set [1], `CN1CCN(c2ccc(-c3ccc(C(=O)NCCN4CCOCC4)cc3)c(F)c2Nc2ncnc(Cl)c2N)CC1` registered an IC50 of 102 µM.

`CN1CCN(c2ccc(-c3ccc(NC(=O)CC4CCOCC4)cc3)c(F)c2Nc2ncnc(Cl)c2N)CC1` came in with an IC50 in data set [1] of 85 µM.

As to `Cc1nc(Cl)cc(Nc2cc([N+](=O)[O-])ccc2N2CCN(C)CC2)n1`, the IC50 in data set [1] was over 50 µM.

On to `CN1CCN(c2ccc([N+](=O)[O-])cc2Nc2ncccn2)CC1`, for which the IC50 in data set [1] is over 50 µM.

As for `CN1CCN(c2ccc(-c3ccc(C(=O)N4CCC(O)CC4)cc3)cc2Nc2ncnc(Cl)c2N)CC1`, the IC50 in data set [1] stood at 0.11 µM.
